≈ marks a conversion by molar mass, not a printed value.
Tests used:
Assay type in all cases: functional
Klebsiella pneumoniae [1] = assay: Antibacterial activity against Klebsiella pneumoniae 09-2 after 18 hrs by two fold serial dilution method; conditions: 09-2, 18 h
Procedure, shortened: (§1)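 Agar two-fold serial dilution in melted Mueller-Hinton agar, final concentrations 128 down to 0.008 μg/mL. Plates inoculated with 10⁴ cfu and incubated at 35 °C for 18 h. MIC taken as the lowest concentration giving no visible growth on the plate.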

Klebsiella pneumoniae [2] = assay: Antibacterial activity against Klebsiella pneumoniae 10-1 after 18 hrs by two fold serial dilution method; conditions: 10-1, 18 h; procedure, shortened: as §1
Klebsiella pneumoniae [3] = assay: Antibacterial activity against Klebsiella pneumoniae 10-3 after 18 hrs by two fold serial dilution method; conditions: 10-3, 18 h; procedure, shortened: as §1
Pseudomonas aeruginosa [4] = assay: Antibacterial activity against Pseudomonas aeruginosa 10-1 after 18 hrs by two fold serial dilution method; conditions: 10-1, 18 h; procedure, shortened: as §1
Pseudomonas aeruginosa [5] = assay: Antibacterial activity against Pseudomonas aeruginosa 10-2 after 18 hrs by two fold serial dilution method; conditions: 10-2, 18 h; procedure, shortened: as §1
[6] = tested on: Staphylococcus epidermidis; assay: Antibacterial activity against methicillin-resistant Staphylococcus epidermidis 10-4 after 18 hrs by two fold serial dilution method; conditions: 10-4, 18 h
Procedure, shortened: (§2)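 Agar two-fold serial dilution in melted Mueller-Hinton agar, 128 to 0.008 μg/mL. Plates inoculated with 10⁴ cfu, incubated 35 °C for 18 h. MIC taken as lowest concentration giving no visible growth on the plate.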

Staphylococcus aureus [7] = assay: Antibacterial activity against methicillin-resistant Staphylococcus aureus 10-2 infected KM mouse systemic infection model assessed as decrease in mouse mortality administered orally twice after 1 and 4 hrs post infection measured up to 7 days; conditions: 10-2, po
Procedure, shortened: (§3)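 Strains grown on MH agar at 35 °C for 18 h, suspended in gastric mucin. Male KM mice (19–21 g), groups of 10, infected intraperitoneally with 0.5 mL at 5–10× MLD. Four oral dose levels per drug at 1 and 4 h post infection. Mortality followed 7 days; ED50 with 95% confidence limits by Bliss method.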

[8] = tested on: Staphylococcus epidermidis; assay: Antibacterial activity against methicillin-resistant Staphylococcus epidermidis 10-4 infected KM mouse systemic infection model assessed as decrease in mouse mortality administered orally twice after 1 and 4 hrs post infection measured up to 7 days; conditions: 10-4, po; procedure, shortened: as §3
Escherichia coli [9] = assay: Antibacterial activity against Escherichia coli 10-2 infected KM mouse systemic infection model assessed as decrease in mouse mortality administered orally twice after 1 and 4 hrs post infection measured up to 7 days; conditions: 10-2, po; procedure, shortened: as §3
Klebsiella pneumoniae [10] = assay: Antibacterial activity against Klebsiella pneumoniae 10-3 infected KM mouse systemic infection model assessed as decrease in mouse mortality administered orally twice after 1 and 4 hrs post infection measured up to 7 days; conditions: 10-3, po; procedure, shortened: as §3
Pseudomonas aeruginosa [11] = assay: Antibacterial activity against Pseudomonas aeruginosa 10-1 infected KM mouse systemic infection model assessed as decrease in mouse mortality administered orally twice after 1 and 4 hrs post infection measured up to 7 days; conditions: 10-1, po; procedure, shortened: as §3
Enterococcus faecium [12] = assay: Antibacterial activity against Enterococcus faecium 09-1 after 18 hrs by two fold serial dilution method; conditions: 09-1, 18 h; procedure, shortened: as §1
Staphylococcus aureus [13] = assay: Antibacterial activity against Staphylococcus aureus ATCC 25923 after 18 hrs by two fold serial dilution method; conditions: ATCC 25923, 18 h; procedure, shortened: as §1
Staphylococcus aureus [14] = assay: Antibacterial activity against methicillin-resistant Staphylococcus aureus 10-1 after 18 hrs by two fold serial dilution method; conditions: 10-1, 18 h; procedure, shortened: as §2
Staphylococcus aureus [15] = assay: Antibacterial activity against methicillin-resistant Staphylococcus aureus 10-3 after 18 hrs by two fold serial dilution method; conditions: 10-3, 18 h; procedure, shortened: as §2
Staphylococcus aureus [16] = assay: Antibacterial activity against methicillin-resistant Staphylococcus aureus 10-4 after 18 hrs by two fold serial dilution method; conditions: 10-4, 18 h; procedure, shortened: as §2
Staphylococcus aureus [17] = assay: Antibacterial activity against methicillin-sensitive Staphylococcus aureus 10-1 after 18 hrs by two fold serial dilution method; conditions: 10-1, 18 h; procedure, shortened: as §1
Staphylococcus aureus [18] = assay: Antibacterial activity against methicillin-sensitive Staphylococcus aureus 10-2 after 18 hrs by two fold serial dilution method; conditions: 10-2, 18 h; procedure, shortened: as §1
Staphylococcus aureus [19] = assay: Antibacterial activity against methicillin-sensitive Staphylococcus aureus 10-3 after 18 hrs by two fold serial dilution method; conditions: 10-3, 18 h; procedure, shortened: as §1
Staphylococcus aureus [20] = assay: Antibacterial activity against methicillin-sensitive Staphylococcus aureus 10-4 after 18 hrs by two fold serial dilution method; conditions: 10-4, 18 h; procedure, shortened: as §1
Staphylococcus aureus [21] = assay: Antibacterial activity against methicillin-sensitive Staphylococcus aureus 10-5 after 18 hrs by two fold serial dilution method; conditions: 10-5, 18 h; procedure, shortened: as §1
[22] = tested on: Staphylococcus epidermidis; assay: Antibacterial activity against methicillin-resistant Staphylococcus epidermidis 10-1 after 18 hrs by two fold serial dilution method; conditions: 10-1, 18 h; procedure, shortened: as §2
[23] = tested on: Staphylococcus epidermidis; assay: Antibacterial activity against methicillin-resistant Staphylococcus epidermidis 10-2 after 18 hrs by two fold serial dilution method; conditions: 10-2, 18 h; procedure, shortened: as §2
[24] = tested on: Staphylococcus epidermidis; assay: Antibacterial activity against methicillin-sensitive Staphylococcus epidermidis 10-1 after 18 hrs by two fold serial dilution method; conditions: 10-1, 18 h; procedure, shortened: as §1
[25] = tested on: Staphylococcus epidermidis; assay: Antibacterial activity against methicillin-sensitive Staphylococcus epidermidis 10-2 after 18 hrs by two fold serial dilution method; conditions: 10-2, 18 h; procedure, shortened: as §1
Streptococcus pneumoniae = assay: Antibacterial activity against Streptococcus pneumoniae 10-1 after 18 hrs by two fold serial dilution method; conditions: 10-1, 18 h; procedure, shortened: as §1
Enterococcus faecium [26] = assay: Antibacterial activity against Enterococcus faecium 09-2 after 18 hrs by two fold serial dilution method; conditions: 09-2, 18 h; procedure, shortened: as §1
Enterococcus faecium [27] = assay: Antibacterial activity against Enterococcus faecium 09-3 after 18 hrs by two fold serial dilution method; conditions: 09-3, 18 h; procedure, shortened: as §1
Enterococcus faecium [28] = assay: Antibacterial activity against Enterococcus faecium 09-4 after 18 hrs by two fold serial dilution method; conditions: 09-4, 18 h; procedure, shortened: as §1
Enterococcus faecium [29] = assay: Antibacterial activity against Enterococcus faecium 09-5 after 18 hrs by two fold serial dilution method; conditions: 09-5, 18 h; procedure, shortened: as §1
Enterococcus faecium [30] = assay: Antibacterial activity against Enterococcus faecium 09-6 after 18 hrs by two fold serial dilution method; conditions: 09-6, 18 h; procedure, shortened: as §1
Enterococcus faecalis [31] = assay: Antibacterial activity against Enterococcus faecalis 09-1 after 18 hrs by two fold serial dilution method; conditions: 09-1, 18 h; procedure, shortened: as §1
Enterococcus faecalis [32] = assay: Antibacterial activity against Enterococcus faecalis 09-2 after 18 hrs by two fold serial dilution method; conditions: 09-2, 18 h; procedure, shortened: as §1
Escherichia coli [33] = assay: Antibacterial activity against Escherichia coli 09-3 after 18 hrs by two fold serial dilution method; conditions: 09-3, 18 h; procedure, shortened: as §1
Escherichia coli [34] = assay: Antibacterial activity against Escherichia coli 10-2 after 18 hrs by two fold serial dilution method; conditions: 10-2, 18 h; procedure, shortened: as §1
Escherichia coli [35] = assay: Antibacterial activity against Escherichia coli 10-3 after 18 hrs by two fold serial dilution method; conditions: 10-3, 18 h; procedure, shortened: as §1
Pseudomonas aeruginosa [36] = assay: Antibacterial activity against Pseudomonas aeruginosa ATCC 27853 after 18 hrs by two fold serial dilution method; conditions: ATCC 27853, 18 h; procedure, shortened: as §1
Pseudomonas aeruginosa [37] = assay: Antibacterial activity against Pseudomonas aeruginosa 10-3 after 18 hrs by two fold serial dilution method; conditions: 10-3, 18 h; procedure, shortened: as §1
Staphylococcus aureus [38] = assay: Antibacterial activity against methicillin-resistant Staphylococcus aureus 10-2 after 18 hrs by two fold serial dilution method; conditions: 10-2, 18 h; procedure, shortened: as §2
Staphylococcus aureus [39] = assay: Antibacterial activity against methicillin-sensitive Staphylococcus aureus 10-6 after 18 hrs by two fold serial dilution method; conditions: 10-6, 18 h; procedure, shortened: as §1
Escherichia coli [40] = assay: Antibacterial activity against Escherichia coli ATCC 25922 after 18 hrs by two fold serial dilution method; conditions: ATCC 25922, 18 h; procedure, shortened: as §1
Escherichia coli [41] = assay: Antibacterial activity against Escherichia coli 09-2 after 18 hrs by two fold serial dilution method; conditions: 09-2, 18 h; procedure, shortened: as §1

| Structure (SMILES) | MIC (Klebsiella pneumoniae [1]) [µg/mL] | MIC (Klebsiella pneumoniae [2]) [µg/mL] | MIC (Klebsiella pneumoniae [3]) [µg/mL] | MIC (Pseudomonas aeruginosa [4]) [µg/mL] | MIC (Pseudomonas aeruginosa [5]) [µg/mL] | MIC (Enterococcus faecium [12]) [µg/mL] | MIC (Staphylococcus aureus [13]) [µg/mL] | MIC (Staphylococcus aureus [14]) [µg/mL] | MIC (Staphylococcus aureus [15]) [µg/mL] | MIC (Staphylococcus aureus [16]) [µg/mL] | MIC (Staphylococcus aureus [17]) [µg/mL] | MIC (Staphylococcus aureus [18]) [µg/mL] | MIC (Staphylococcus aureus [19]) [µg/mL] | MIC (Staphylococcus aureus [20]) [µg/mL] | MIC (Staphylococcus aureus [21]) [µg/mL] | MIC [22] [µg/mL] | MIC [23] [µg/mL] | MIC [24] [µg/mL] | MIC [25] [µg/mL] | MIC (Streptococcus pneumoniae) [µg/mL] | also measured |
| --- | --- | --- | --- | --- | --- | --- | --- | --- | --- | --- | --- | --- | --- | --- | --- | --- | --- | --- | --- | --- | --- |
| O=C(O)c1cn(C2CC2)c2cc(N3CCNCC3)c(F)cc2c1=O [CIPROFLOXACIN] | 32 (≈ 96.6 µM) | 0.06 (≈ 0.181 µM) | 0.25 (≈ 0.754 µM) | 0.06 (≈ 0.181 µM) | > 128 | > 128 | 0.25 (≈ 0.754 µM) | > 128 | > 128 | > 128 | 0.015 (≈ 0.0453 µM) | 64 (≈ 193 µM) | 0.06 (≈ 0.181 µM) | 0.06 (≈ 0.181 µM) | 0.03 (≈ 0.0905 µM) | 16 (≈ 48.3 µM) | 8 (≈ 24.1 µM) | 8 (≈ 24.1 µM) | 64 (≈ 193 µM) | 0.03 (≈ 0.0905 µM) | MIC [6]: 8 µg/mL (≈ 24.1 µM); ED50 (Staphylococcus aureus [7]): 15.9 mg/kg; ED50 [8]: 24.5 mg/kg; ED50 (Escherichia coli [9]): 4 mg/kg; ED50 (Klebsiella pneumoniae [10]): 87.5 mg/kg; ED50 (Pseudomonas aeruginosa [11]): 111 mg/kg; MIC (Enterococcus faecium [26]): > 128 µg/mL; MIC (Enterococcus faecium [27]): 128 µg/mL (≈ 386 µM); MIC (Enterococcus faecium [28]): 0.5 µg/mL (≈ 1.51 µM); MIC (Enterococcus faecium [29]): 64 µg/mL (≈ 193 µM); MIC (Enterococcus faecium [30]): 0.5 µg/mL (≈ 1.51 µM); MIC (Enterococcus faecalis [31]): 64 µg/mL (≈ 193 µM); MIC (Enterococcus faecalis [32]): 64 µg/mL (≈ 193 µM); MIC (Escherichia coli [33]): 64 µg/mL (≈ 193 µM) |
| COc1c(N2C[C@@H]3CCCN[C@@H]3C2)c(F)cc2c(=O)c(C(=O)O)cn(C3CC3)c12 [MOXIFLOXACIN] | 16 (≈ 39.9 µM) | 0.03 (≈ 0.0747 µM) | 0.5 (≈ 1.25 µM) | 0.5 (≈ 1.25 µM) | 16 (≈ 39.9 µM) | 16 (≈ 39.9 µM) | 0.008 (≈ 0.0199 µM) | 8 (≈ 19.9 µM) | 8 (≈ 19.9 µM) | 8 (≈ 19.9 µM) | 0.008 (≈ 0.0199 µM) | 4 (≈ 9.96 µM) | 0.008 (≈ 0.0199 µM) | 0.008 (≈ 0.0199 µM) | 0.03 (≈ 0.0747 µM) | 0.5 (≈ 1.25 µM) | 1 (≈ 2.49 µM) | 2 (≈ 4.98 µM) | 16 (≈ 39.9 µM) | 0.008 (≈ 0.0199 µM) | MIC (Escherichia coli [34]): 0.5 µg/mL (≈ 1.25 µM); MIC (Escherichia coli [35]): 4 µg/mL (≈ 9.96 µM); MIC (Pseudomonas aeruginosa [36]): 1 µg/mL (≈ 2.49 µM); MIC (Pseudomonas aeruginosa [37]): 4 µg/mL (≈ 9.96 µM); MIC (Staphylococcus aureus [38]): 8 µg/mL (≈ 19.9 µM); MIC (Staphylococcus aureus [39]): 0.008 µg/mL (≈ 0.0199 µM); MIC (Enterococcus faecium [26]): 16 µg/mL (≈ 39.9 µM); MIC (Enterococcus faecium [27]): 2 µg/mL (≈ 4.98 µM); MIC (Enterococcus faecium [28]): 0.008 µg/mL (≈ 0.0199 µM); MIC (Enterococcus faecium [29]): 16 µg/mL (≈ 39.9 µM); MIC (Enterococcus faecium [30]): 0.125 µg/mL (≈ 0.311 µM); MIC (Enterococcus faecalis [31]): 8 µg/mL (≈ 19.9 µM); MIC (Enterococcus faecalis [32]): 16 µg/mL (≈ 39.9 µM); MIC (Escherichia coli [40]): 0.008 µg/mL (≈ 0.0199 µM); MIC (Escherichia coli [41]): 32 µg/mL (≈ 79.7 µM) |

— ChEMBL document CHEMBL1926550, “Synthesis and antibacterial activity of naphthyridone derivatives containing mono/difluoro-methyloxime pyrrolidine scaffolds” (2012)
